Results from ChEMBL document CHEMBL1126061, “Cyclic RGD peptide analogues as antiplatelet antithrombotics” (J Med Chem, 1992).
*1 amine or outer side, *2 acyl side, *3 side chain or, on linkers, in order; H or OH if unused. Where a SMILES comes first, the peptide text is derived from it. Bridges are numbered along the chain shown (N, C = ends). [ ]: non-standard residue; d: D form. Cys(O)(CH2CO) = O=C([C@H](C[S+]([O-])CC(=O)[*:3])N[*:1])[*:2]

Molecular target: Integrin alpha-IIb/beta-3 (Homo sapiens, UniProt P05106+P08514)
Experiment: The compound was tested for the inhibition of fibrinogen receptor
Type: protein-complex assay
Method in brief: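 Solid-phase ELISA: human fibrinogen (10 µg/mL) coated, BSA-blocked; samples plus purified human platelet GPIIbIIIa (40 µg/mL) incubated 1 h at room temperature. Bound receptor detected with anti-GPIIbIIIa antibody AP3 (1 µg/mL, 1 h), then goat anti-mouse HRP (1 h); OPD/H2O2 at pH 5, stopped with H2SO4, absorbance 492-405 nm. IC50 from four-parameter fit; n ≥ 3.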

Integrin alpha-IIb/beta-3, sequence (P05106 27-788 limits assumed): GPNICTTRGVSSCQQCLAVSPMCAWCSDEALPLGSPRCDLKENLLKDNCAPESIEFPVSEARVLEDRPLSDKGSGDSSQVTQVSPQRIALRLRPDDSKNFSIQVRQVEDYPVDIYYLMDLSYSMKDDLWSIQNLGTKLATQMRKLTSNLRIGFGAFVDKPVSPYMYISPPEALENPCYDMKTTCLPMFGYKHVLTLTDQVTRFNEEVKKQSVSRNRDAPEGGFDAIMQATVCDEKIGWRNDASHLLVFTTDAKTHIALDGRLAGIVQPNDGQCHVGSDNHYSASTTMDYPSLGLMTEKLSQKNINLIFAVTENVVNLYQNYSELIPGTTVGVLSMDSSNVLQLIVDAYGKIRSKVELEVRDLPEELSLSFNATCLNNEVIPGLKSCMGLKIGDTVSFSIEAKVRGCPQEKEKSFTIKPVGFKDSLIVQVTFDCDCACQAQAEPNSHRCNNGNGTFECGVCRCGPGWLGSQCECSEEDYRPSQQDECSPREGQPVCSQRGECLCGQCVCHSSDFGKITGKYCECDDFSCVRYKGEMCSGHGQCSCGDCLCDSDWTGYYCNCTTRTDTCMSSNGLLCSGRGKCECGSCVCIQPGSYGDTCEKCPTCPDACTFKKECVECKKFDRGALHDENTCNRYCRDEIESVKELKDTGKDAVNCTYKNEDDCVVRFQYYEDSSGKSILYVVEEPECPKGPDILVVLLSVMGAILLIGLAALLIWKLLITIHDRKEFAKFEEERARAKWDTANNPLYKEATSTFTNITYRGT
Integrin alpha-IIb/beta-3, sequence (P08514 32-887 limits assumed): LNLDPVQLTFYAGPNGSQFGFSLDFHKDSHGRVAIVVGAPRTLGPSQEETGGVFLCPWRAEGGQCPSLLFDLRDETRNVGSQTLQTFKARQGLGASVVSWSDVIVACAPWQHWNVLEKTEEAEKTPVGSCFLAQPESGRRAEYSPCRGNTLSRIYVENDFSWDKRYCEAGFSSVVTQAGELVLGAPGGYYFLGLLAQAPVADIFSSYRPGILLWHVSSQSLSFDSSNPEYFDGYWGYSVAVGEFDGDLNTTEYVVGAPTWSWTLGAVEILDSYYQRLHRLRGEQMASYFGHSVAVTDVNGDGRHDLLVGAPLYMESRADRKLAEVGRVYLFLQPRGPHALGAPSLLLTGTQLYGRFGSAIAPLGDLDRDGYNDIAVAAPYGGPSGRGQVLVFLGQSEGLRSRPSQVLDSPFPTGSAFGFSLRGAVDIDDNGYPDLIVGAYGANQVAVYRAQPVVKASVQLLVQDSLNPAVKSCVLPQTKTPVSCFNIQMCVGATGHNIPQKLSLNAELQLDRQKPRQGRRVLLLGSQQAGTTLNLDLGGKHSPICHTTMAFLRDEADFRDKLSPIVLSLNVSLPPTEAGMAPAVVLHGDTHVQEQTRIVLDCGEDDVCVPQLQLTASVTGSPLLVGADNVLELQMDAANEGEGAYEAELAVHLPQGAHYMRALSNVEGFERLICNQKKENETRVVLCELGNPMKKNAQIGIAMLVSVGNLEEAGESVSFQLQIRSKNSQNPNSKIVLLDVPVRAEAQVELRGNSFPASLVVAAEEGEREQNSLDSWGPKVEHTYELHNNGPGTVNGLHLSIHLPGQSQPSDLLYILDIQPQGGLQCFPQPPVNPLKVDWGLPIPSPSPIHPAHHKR
Integrin alpha-IIb/beta-3, sequence (P08514 891-1039 limits assumed): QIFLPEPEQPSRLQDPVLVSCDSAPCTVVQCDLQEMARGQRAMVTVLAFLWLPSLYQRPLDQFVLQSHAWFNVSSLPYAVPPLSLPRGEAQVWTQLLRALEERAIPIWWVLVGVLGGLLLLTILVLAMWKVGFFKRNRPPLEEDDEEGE

| SMILES | IC50 |
| --- | --- |
| N=C(N)NCCC[C@@H]1NC(=O)CNC(=O)CS(=O)(=O)C[C@@H](C(=O)O)NC(=O)[C@H](CC(=O)O)NC(=O)CNC1=O | 18 nM |
| N=C(N)NCCC[C@@H]1NC(=O)[C@@H](Cc2ccc(O)cc2)NC(=O)C[S+]([O-])C[C@@H](C(=O)O)NC(=O)[C@H](CC(=O)O)NC(=O)CNC1=O (stereo in doubt; 69B) | 40 nM |
| N=C(N)NCCC[C@@H]1NC(=O)[C@@H](Cc2ccccc2)NC(=O)CSC[C@@H](C(=O)O)NC(=O)[C@H](CC(=O)O)NC(=O)CNC1=O | 35 nM |
| NC(=O)CC[C@H]1NC(=O)CSC[C@@H](C(=O)O)NC(=O)[C@H](CC(=O)O)NC(=O)CNC(=O)[C@H](CCCN=C(N)N)NC1=O | 110 nM |
| CCC1SC[C@@H](C(=O)O)NC(=O)[C@H](CC(=O)O)NC(=O)CNC(=O)[C@H](CCCN=C(N)N)NC(=O)CNC1=O (stereo in doubt; 25A) | 20 nM |
| CC(C)C[C@H](NC(=O)[C@H](CC(=O)O)NC(=O)CNC(=O)[C@@H](N)CCCN=C(N)N)C(=O)O (H-RGDL-OH) | 105 nM |
| CC(C)C[C@H](NC(=O)[C@H](CC(=O)O)NC(=O)CNC(=O)[C@H](CCCN=C(N)N)NC(=O)CN)C(=O)O (H-GRGDL-OH) | 500 nM |
| N=C(N)NCCC[C@@H]1NC(=O)CNC(=O)C(c2cccc(C(F)(F)F)c2)SC[C@@H](C(=O)O)NC(=O)[C@H](CC(=O)O)NC(=O)CNC1=O (stereo in doubt; 24A) | 35 nM |
| N=C(N)NCCC[C@@H]1NC(=O)[C@H](CC(=O)O)NC(=O)CSC[C@@H](C(=O)O)NC(=O)[C@H](CC(=O)O)NC(=O)CNC1=O | 25 nM |
| CSCC[C@H]1NC(=O)CSC[C@@H](C(=O)O)NC(=O)[C@H](CC(=O)O)NC(=O)CNC(=O)[C@H](CCCNC(=N)N)NC1=O | 28 nM |
| N=C(N)NCCC[C@@H]1NC(=O)[C@@H](CCCCN)NC(=O)CSC[C@@H](C(=O)O)NC(=O)[C@H](CC(=O)O)NC(=O)CNC1=O | 20 nM |
| N=C(N)NCCC[C@@H]1NC(=O)CNC(=O)C[S+]([O-])C[C@@H](C(=O)O)NC(=O)[C@H](CC(=O)O)NC(=O)CNC1=O (stereo in doubt; 66B) | 25 nM |
| N=C(N)NCCC[C@@H]1NC(=O)[C@@H](CCCN)NC(=O)CSC[C@@H](C(=O)O)NC(=O)[C@H](CC(=O)O)NC(=O)CNC1=O | 31 nM |
| N=C(N)NCCC[C@@H]1NC(=O)CSC[C@@H](C(=O)O)NC(=O)[C@H](CC(=O)O)NC(=O)CNC1=O ({CH2CO}-RGDC-OH; thioether N-4) | 132 nM |
| NCC(=O)N[C@@H](CCCN=C(N)N)C(=O)NCC(=O)N[C@@H](CC(=O)O)C(=O)N[C@@H](CC(=O)O)C(=O)O (H-GRGDD-OH) | 231 nM |
| N=C(N)NCCC[C@@H]1NC(=O)CNC(=O)[C@@H](Cc2ccccc2)SC[C@@H](C(=O)O)NC(=O)[C@H](CC(=O)O)NC(=O)CNC1=O | 29 nM |
| N=C(N)NCCC[C@@H]1NC(=O)[C@@H](CO)NC(=O)CSC[C@@H](C(=O)O)NC(=O)[C@H](CC(=O)O)NC(=O)CNC1=O | 22 nM |
| N=C(N)NCCC[C@@H]1NC(=O)[C@@H](Cc2ccc(O)cc2)NC(=O)CSC[C@@H](C(=O)O)NC(=O)[C@H](CC(=O)O)NC(=O)CNC1=O ({CH2CO}-[dY]RGDC-OH; thioether N-5) | 20 nM |
| N=C(N)NCCC[C@@H]1NC(=O)[C@@H](Cc2c[nH]c3ccccc23)NC(=O)CSC[C@@H](C(=O)O)NC(=O)[C@H](CC(=O)O)NC(=O)CNC1=O | 29 nM |
| N=C(N)NCCC[C@@H]1NC(=O)[C@H](Cc2ccc(O)cc2)NC(=O)C[S+]([O-])C[C@@H](C(=O)O)NC(=O)[C@H](CC(=O)O)NC(=O)CNC1=O (stereo in doubt; 70A) | 1.5 nM |
| NCC(=O)N[C@@H](CCCN=C(N)N)C(=O)NCC(=O)N[C@@H](CC(=O)O)C(=O)N[C@@H](Cc1ccc(O)cc1)C(=O)O (H-GRGDY-OH) | 240 nM |
| N=C(N)NCCC[C@@H]1NC(=O)[C@H](CCC(=O)O)NC(=O)C[S+]([O-])C[C@@H](C(=O)O)NC(=O)[C@H](CC(=O)O)NC(=O)CNC1=O (stereo in doubt; 73B) | 68 nM |

The next lines start with the values.

| IC50 | SMILES |
| --- | --- |
| 5.3 nM | N=C(N)NCCC[C@@H]1NC(=O)CNC(=O)C(c2cccc3ccccc23)SC[C@@H](C(=O)O)NC(=O)[C@H](CC(=O)O)NC(=O)CNC1=O (stereo in doubt; 17A) |
| 15 nM | N=C(N)NCCC[C@@H]1NC(=O)CNC(=O)C(c2ccccc2)SC[C@@H](C(=O)O)NC(=O)[C@H](CC(=O)O)NC(=O)CNC1=O (stereo in doubt; 18A) |
| 1 nM | N=C(N)NCCC[C@@H]1NC(=O)[C@@H]2CCCN2C(=O)CSC[C@@H](C(=O)O)NC(=O)[C@H](CC(=O)O)NC(=O)CNC1=O ({CH2CO}-PRGDC-OH; thioether N-5) |
| 3 nM | CC(C)C[C@@H]1NC(=O)CSC[C@@H](C(=O)O)NC(=O)[C@H](CC(=O)O)NC(=O)CNC(=O)[C@H](CCCNC(=N)N)NC1=O |
| 2.7 nM | N=C(N)NCCC[C@@H]1NC(=O)CNC(=O)C(c2ccccc2C(F)(F)F)SC[C@@H](C(=O)O)NC(=O)[C@H](CC(=O)O)NC(=O)CNC1=O (stereo in doubt; 20B) |
| 9.5 nM | C[C@H]1NC(=O)CSC[C@@H](C(=O)O)NC(=O)[C@H](CC(=O)O)NC(=O)CNC(=O)[C@H](CCCNC(=N)N)NC1=O ({CH2CO}-[dA]RGDC-OH; thioether N-5) |
| 17 nM | CC(C)[C@H]1NC(=O)CSC[C@@H](C(=O)O)NC(=O)[C@H](CC(=O)O)NC(=O)CNC(=O)[C@H](CCCNC(=N)N)NC1=O |
| 0.5 nM | N=C(N)NCCC[C@@H]1NC(=O)CNC(=O)C(c2ccccc2)SC[C@@H](C(=O)O)NC(=O)[C@H](CC(=O)O)NC(=O)CNC1=O (stereo in doubt; 18B) |
| 1.3 nM | C[C@@H](O)[C@@H]1NC(=O)CSC[C@@H](C(=O)O)NC(=O)[C@H](CC(=O)O)NC(=O)CNC(=O)[C@H](CCCN=C(N)N)NC1=O |
| 1.6 nM | C[C@@H]1NC(=O)C[S+]([O-])C[C@@H](C(=O)O)NC(=O)[C@H](CC(=O)O)NC(=O)CNC(=O)[C@H](CCCN=C(N)N)NC1=O (stereo in doubt; 68A) |
| 2.5 nM | C[C@@H]1NC(=O)CSC[C@@H](C(=O)O)NC(=O)[C@H](CC(=O)O)NC(=O)CNC(=O)[C@H](CCCNC(=N)N)NC1=O ({CH2CO}-ARGDC-OH; thioether N-5) |
| 12 nM | N=C(N)NCCC[C@@H]1NC(=O)CNC(=O)CSC[C@@H](C(N)=O)NC(=O)[C@H](CC(=O)O)NC(=O)CNC1=O ({CH2CO}-GRGDC-NH2; thioether N-5) |
| 1.4 nM | N=C(N)NCCC[C@@H]1NC(=O)CNC(=O)C[S+]([O-])C[C@@H](C(=O)O)NC(=O)[C@H](CC(=O)O)NC(=O)CNC1=O (stereo in doubt; 66A) |
| 4.7 nM | C[C@@H]1NC(=O)C[S+]([O-])C[C@@H](C(=O)O)NC(=O)[C@H](CC(=O)O)NC(=O)CNC(=O)[C@H](CCCN=C(N)N)NC1=O (stereo in doubt; 68B) |
| 4.5 nM | N=C(N)NCCC[C@@H]1NC(=O)[C@H](Cc2ccc(O)cc2)NC(=O)C[S+]([O-])C[C@@H](C(N)=O)NC(=O)[C@H](CC(=O)O)NC(=O)CNC1=O (stereo partly drawn) (YRGD[Cys(O)(CH2CO)]-NH2; lactam N-5) |
| 4 nM | N=C(N)NCCC[C@@H]1NC(=O)CNC(=O)C(c2ccc(C(F)(F)F)cc2)SC[C@@H](C(=O)O)NC(=O)[C@H](CC(=O)O)NC(=O)CNC1=O (stereo in doubt; 22B) |

| IC50 | SMILES |
| --- | --- |
| 2.8 nM | N=C(N)NCCC[C@@H]1NC(=O)CNC(=O)C(c2ccc3ccccc3c2)SC[C@@H](C(=O)O)NC(=O)[C@H](CC(=O)O)NC(=O)CNC1=O (stereo in doubt; 21B) |
| 7.5 nM | NCCCC[C@@H]1NC(=O)CSC[C@@H](C(=O)O)NC(=O)[C@H](CC(=O)O)NC(=O)CNC(=O)[C@H](CCCN=C(N)N)NC1=O |
| 3.5 nM | N=C(N)NCCC[C@@H]1NC(=O)CNC(=O)C(c2ccc(-c3ccccc3)cc2)SC[C@@H](C(=O)O)NC(=O)[C@H](CC(=O)O)NC(=O)CNC1=O (stereo in doubt; 19B) |
| 2.7 nM | N=C(N)NCCC[C@@H]1NC(=O)[C@H](CC(N)=O)NC(=O)CSC[C@@H](C(=O)O)NC(=O)[C@H](CC(=O)O)NC(=O)CNC1=O ({CH2CO}-NRGDC-OH; thioether N-5) |
| 11.5 nM | N=C(N)NCCC[C@@H]1NC(=O)CNC(=O)C(c2ccc3ccccc3c2)SC[C@@H](C(=O)O)NC(=O)[C@H](CC(=O)O)NC(=O)CNC1=O (stereo in doubt; 21A) |
| 4 nM | CSCC[C@@H]1NC(=O)CSC[C@@H](C(=O)O)NC(=O)[C@H](CC(=O)O)NC(=O)CNC(=O)[C@H](CCCNC(=N)N)NC1=O |
| 12 nM | N=C(N)NCCC[C@@H]1NC(=O)CCNC(=O)CSC[C@@H](C(=O)O)NC(=O)[C@H](CC(=O)O)NC(=O)CNC1=O |
| 6 nM | CCC1SC[C@@H](C(=O)O)NC(=O)[C@H](CC(=O)O)NC(=O)CNC(=O)[C@H](CCCN=C(N)N)NC(=O)CNC1=O (stereo in doubt; 25B) |
| 4.7 nM | N=C(N)NCCC[C@@H]1NC(=O)[C@H](CCC(=O)O)NC(=O)C[S+]([O-])C[C@@H](C(=O)O)NC(=O)[C@H](CC(=O)O)NC(=O)CNC1=O (stereo in doubt; 73A) |
| 1.4 nM | N=C(N)NCCC[C@@H]1NC(=O)CNC(=O)C(c2cccc3ccccc23)SC[C@@H](C(=O)O)NC(=O)[C@H](CC(=O)O)NC(=O)CNC1=O (stereo in doubt; 17B) |
| 1.5 nM | N=C(N)NCCC[C@@H]1NC(=O)[C@H](Cc2ccc(O)cc2)NC(=O)CSC[C@@H](C(=O)O)NC(=O)[C@H](CC(=O)O)NC(=O)CNC1=O ({CH2CO}-YRGDC-OH; thioether N-5) |
| 14 nM | N=C(N)NCCC[C@@H]1NC(=O)CNC(=O)[C@H](Cc2ccccc2)SC[C@@H](C(=O)O)NC(=O)[C@H](CC(=O)O)NC(=O)CNC1=O |
| 2 nM | CC(C)[C@@H]1NC(=O)CSC[C@@H](C(=O)O)NC(=O)[C@H](CC(=O)O)NC(=O)CNC(=O)[C@H](CCCN=C(N)N)NC1=O |
| 2.5 nM | N=C(N)NCCC[C@@H]1NC(=O)[C@H](Cc2ccc(O)cc2)NC(=O)CSC[C@@H](C(N)=O)NC(=O)[C@H](CC(=O)O)NC(=O)CNC1=O ({CH2CO}-YRGDC-NH2; thioether N-5) |
| 3 nM | N=C(N)NCCC[C@@H]1NC(=O)[C@H](Cc2cnc[nH]2)NC(=O)CSC[C@@H](C(=O)O)NC(=O)[C@H](CC(=O)O)NC(=O)CNC1=O |
